# Shown are actives, neighbours in structure and some others; about 4.5% of the full set was active somewhere.
# TAAR1 antag: human TAAR1 antagonism; 360,000 tested, 1.5% active; inhibition, % at 3 µM; CHO RD-HGA16 TAAR1, Fluo-8 calcium fluorescence, antagonist; Q96RJ0; AID 624466;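 active = inhibition above a per-plate cutoff, the mean inhibition of test compounds on that plate plus 3 SD, cut at about 49% in these data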;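 note: 0% = DMSO plus EC80 beta-PEA response and 100% = DMSO alone without agonist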
# Target sequence (Q96RJ0 whole entry, looked up): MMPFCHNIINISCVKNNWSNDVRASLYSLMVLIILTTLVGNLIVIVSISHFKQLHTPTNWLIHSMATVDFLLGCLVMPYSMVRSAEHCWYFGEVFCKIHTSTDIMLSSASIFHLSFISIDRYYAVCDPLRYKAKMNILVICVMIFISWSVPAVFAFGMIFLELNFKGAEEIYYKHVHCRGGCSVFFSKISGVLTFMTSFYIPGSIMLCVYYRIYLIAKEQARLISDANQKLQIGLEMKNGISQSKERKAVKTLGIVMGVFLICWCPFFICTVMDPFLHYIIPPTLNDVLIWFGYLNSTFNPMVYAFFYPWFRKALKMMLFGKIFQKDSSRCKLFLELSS
#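 System: CHO RD-HGA16 cells bearing hTAAR1. Reagent: EC80 β-phenethylamine stimulus. Schedule: seeding 17-24 h prior, 75-min 37 °C, 30-min RT dye loading. Signal: Fluo-8 intracellular calcium dye fluorescence, real-time kinetic reads. Read-out: % inhibition from peak post-agonist over basal fluorescence ratio. Benchmarks: vehicle wells and EC80 agonist wells. Replicates: n of 1.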
# TAAR1 agonist: human TAAR1 agonism. AID 624467. 360,000 tested, 0.99% active. activation, % at 3 µM. CHO RD-HGA16 TAAR1, Fluo-8 calcium fluorescence; vehicle wells 0%, saturating PEA agonist 100%;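 active = activation above the mean activation of all test compounds in the run plus 3 SD, cut at about 38% in these data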
#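 Test system: RD-HGA16 (CHO) cells co-expressing Gα16 and hTAAR1 | Doses: Single dose, 3 µM | Schedule: 17-24 h seeding, 75 min 37 °C dye, 30 min RT | Evaluation: % activation from peak over basal fluorescence ratio, DMSO-to-PEA scaled | Technique: Kinetic Fluo-8 calcium fluorescence | Benchmarks: Low control DMSO, high control PEA (EC100)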
# OX1R antag-1: human HCRTR1 antagonism; 330,000 tested, 0.43% active; inhibition, % at 5 µM; CHO/OX1R cells, Fluo-8 calcium fluorescence, orexin A; O43613; AID 434989;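 active = inhibition above its plate's threshold, mean inhibition of all tested compounds on the plate plus 3 SD, cut at about 37% in these data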;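 note: 0% = orexin A challenge wells and 100% = SB-334867-A antagonist wells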
# Target sequence (O43613 whole entry, looked up): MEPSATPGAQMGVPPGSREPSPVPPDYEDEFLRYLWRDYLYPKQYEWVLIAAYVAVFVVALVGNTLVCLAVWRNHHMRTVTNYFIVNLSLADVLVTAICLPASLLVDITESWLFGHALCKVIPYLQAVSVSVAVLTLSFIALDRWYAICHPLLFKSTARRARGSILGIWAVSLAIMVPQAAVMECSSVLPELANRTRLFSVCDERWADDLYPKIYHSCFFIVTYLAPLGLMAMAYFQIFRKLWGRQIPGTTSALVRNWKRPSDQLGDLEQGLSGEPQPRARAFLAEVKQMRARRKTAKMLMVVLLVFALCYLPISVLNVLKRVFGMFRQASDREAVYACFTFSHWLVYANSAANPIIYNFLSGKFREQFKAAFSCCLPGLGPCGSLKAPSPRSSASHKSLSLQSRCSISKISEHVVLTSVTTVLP
# GPR7 antag: antagonists of human GPR7 (neuropeptides B/W receptor 1); P48145; GPR7-expressing cells, fluorescence antagonist assay; inhibition, % at 4.4 µM; 290,000 tested, 1.1% active; in the data active = inhibition above about 16%, passing the limit was not always enough;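 note: cells stimulated with the agonist NPW; 0% = agonist with vehicle and 100% = vehicle without agonist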
# CHO parental Ca: signal in parental CHO cells, OX1R antagonist counter-screen. 330,000 tested, 0.63% active. AID 463079. inhibition, % at 5.6 µM. parental CHO-K1, ATP-induced calcium, Fluo-8 fluorescence;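 active = inhibition above that plate's mean sample inhibition plus 3 SD, cut at about 26% in these data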;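 note: 0% = ATP-challenged DMSO wells and 100% = DMSO wells without ATP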
#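 Measured by: calcium-sensitive Fluo-8 fluorescence / Test system: CHO parental line / Controls: ATP-challenged DMSO wells low, unchallenged DMSO wells high / Measure: % inhibition / Compound: single nominal dose of 5.6 µM per compound / Replicates: single well per compound, no replicates / Reagent: ATP as calcium-mobilizing challenge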
# OX1R antag-2: blocks the human orexin 1 receptor; O43613; OX1R-expressing cells, FRET antagonist read-out; inhibition, % at 6.6 µM; 330,000 tested, 1.8% active; AID 485270; in the data active = inhibition mostly above about 38%, no sharp cut-off; inactive = mostly below about 40%;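 note: 0% = agonist challenge alone and 100% = reference antagonist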
# GPR7 antag conf: human GPR7 antagonism, confirmation assay. shares compounds with GPR7 antag. GPR7-expressing cells, calcium fluorescence antagonist mode. inhibition, % at 4.4 µM. 2,400 tested, 52% active; in the data active = inhibition above about 24%;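 note: stimulated with the GPR7 agonist NPW; 0% = agonist plus vehicle and 100% = vehicle alone without agonist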
# MCHR1 antagonist: counter-screen for GPR7 antagonists: antagonists of human MCHR1. shares compounds with GPR7 antag. MCHR1-expressing cells, fluorescence antagonist assay. inhibition, % at 4.4 µM. AID 2148. 2,400 tested, 62% active; in the data active = inhibition above about 22%;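 note: 0% = vehicle with agonist and 100% = vehicle without agonist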
# * hit, by the source's call; x = no result shown.
SMILES,TAAR1 antag,TAAR1 agonist,OX1R antag-1,GPR7 antag,CHO parental Ca,OX1R antag-2,GPR7 antag conf,MCHR1 antagonist
CN(C)c1ccc(N=Nc2ccccc2C(=O)OCC(=O)N(C)C2CCCCC2)cc1,-28.9,2.1,-18.4,24.7*,55.4*,36.6,30.5*,76.1*
Cc1cc(C(=O)N/N=C/c2ccc([N+](=O)[O-])o2)c(C)o1,-9.7,-1.2,8.0,-16.8,-5.4,31.8,x,x
CN(C)c1ccc(N=Nc2ccccc2C(=O)OCC(=O)NCC2CCCCC2)cc1,2.2,1.2,-22.8,-17.3,20.8,22.6,x,x
Cc1ccc(SCCNC(=S)Nc2cc(C)ccc2C)cc1,33.5,0.5,24.6,-15.7,30.9,27.3,x,x
NS(=O)(=O)c1ccc(CCNCc2cc(Cl)ccc2OCc2ccccc2)cc1,36.9,13.3,-10.4,27.8*,6.1,4.9,27.5*,56.9*
CC(C)n1cc(CN2CCCC(C(=O)Nc3cccc(-c4cc5ccccc5[nH]4)c3)C2)cn1 (configuration not stated),34.8,39.6*,-11.1,26.8*,1.1,-3.1,41.8*,55.8*
O=C(C=Cc1ccc(OCc2ccccc2)cc1)c1c(F)cccc1F,-10.8,-0.2,x,x,x,x,x,x
CCCCc1c(-c2ccccc2OC)ncn1Cc1c(F)cccc1F,5.8,1.1,x,x,x,x,x,x
NC(=O)c1ncn([C@@H]2O[C@H](C(=O)N[C@H](Cc3c[nH]c4ccccc34)C(=O)N3CCN(C(=O)N4CCOCC4)CC3)[C@@H](O)[C@H]2O)n1,-24.7,2.1,x,x,x,x,x,x
COc1cc(/C=C2\N=C(c3ccccc3)OC2=O)ccc1OC(C)=O,7.3,3.6,-10.5,25.0*,-15.9,19.3,-6.4,7.1
CCCc1c(C(=O)N/N=C/c2ccc(C)s2)nnn1-c1nonc1N,5.9,2.7,-7.0,9.2,0.4,-5.2,x,x
Cc1cc(N2CCOCC2)nc(NCc2ccccc2)n1,40.9,49.2*,10.8,23.0*,-0.8,13.6,60.5*,71.7*
CCN(CC)S(=O)(=O)c1ccc(N2Cc3ccccc3C2=N)cc1,7.5,2.0,-20.7,21.5*,-15.4,9.8,-2.1,11.7
Cc1ccc(NC(Cc2cc(C)no2)c2ccccc2)cc1 (configuration not stated),-6.6,21.2,-18.5,40.5*,-15.0,19.0,34.2*,12.4
N#CC1=C(N)Oc2cc(N)ccc2C1c1ccc(F)cc1F (configuration not stated),-4.2,11.8,11.2,34.1*,0.8,22.3,9.0,20.6
CCCNC(=S)Nc1c(C)n(C)n(-c2ccccc2)c1=O,-10.1,1.9,-14.9,-13.8,-10.8,5.3,x,x
CN1CCN(c2ccccc2NC(=O)COc2ccccc2)CC1,-1.3,3.6,-27.5,21.6*,-20.4,13.3,15.4,11.8
COc1ccc(N(C)S(=O)(=O)c2cccc(C(=O)N(C)Cc3ccc(C)o3)c2)cc1,4.3,9.4,-1.9,24.6*,-20.1,3.7,30.6*,25.6*
Cc1ccccc1NC(=O)Cn1nnc(S(=O)(=O)c2ccc(C(C)(C)C)cc2)c1N,23.9,28.6,12.8,27.6*,9.7,5.1,33.9*,9.8
COc1cc(CN2CCc3ccc(NC(=O)CCc4ccccc4OC)cc3C2)ccc1O,-19.0,4.2,-27.4,-3.8,-33.3,14.7,x,x
COC(=O)C1=C(N)Oc2cc(N(C)C)ccc2C1c1ccccc1OC (configuration not stated),-7.0,13.3,-21.9,25.0*,-16.4,16.9,8.6,33.1*
CC(=O)Nc1cccc(C(=O)OCc2ccc([N+](=O)[O-])cc2)c1,-11.3,1.3,-8.1,-8.1,-4.6,18.3,x,x
O=C(Nc1cccc2ccccc12)c1ccccc1NS(=O)(=O)c1cccc2cccnc12,4.4,2.4,14.7,-1.2,-16.6,64.9,x,x
COc1ccc(OC)c(C(c2nnnn2C2CCCC2)N2CCN(c3ccccc3)CC2)c1 (configuration not stated),3.8,-0.3,-12.7,30.9*,-18.2,17.5,24.5*,40.7*
COc1ccc(N(C)S(=O)(=O)c2cccc(C(=O)NC3CCC(C)CC3)c2)cc1 (configuration not stated),18.3,8.6,-39.9,40.0*,-25.0,6.0,36.4*,48.0*
SMILES,TAAR1 antag,TAAR1 agonist,OX1R antag-1,GPR7 antag,CHO parental Ca,OX1R antag-2,GPR7 antag conf,MCHR1 antagonist
Cc1ccc(C)c(NC(=S)NCCN(C2CCCCC2)C2CCCC2)c1,2.1,2.4,-34.4,46.0*,-25.7,17.3,43.6*,35.6*
O=C(CSc1nnc(Cc2cccs2)n1Cc1ccco1)Nc1cccc(Cl)c1,17.9,9.7,-5.6,21.2*,-11.8,35.9,24.6*,33.1*
CCOC(=O)C1(Cc2ccccc2C)CCCN(C(=O)c2sccc2C)C1 (configuration not stated),-20.1,5.7,-15.2,43.0*,-11.8,10.3,14.7,48.2*
Cc1nc2c(c(=O)c3ccccc3n2C)c(=O)n1-c1ccccc1,-1.9,-1.4,-20.9,-18.0,-8.6,7.5,x,x
COCCNC(=S)N(C)[C@H]1C[C@H]2c3[nH]c4cccc(-c5ccccc5)c4c3CCN2C(=O)[C@H]1[C@H](C)O,-7.4,0.5,x,x,x,x,x,x
Cc1cc(C)n(C(=O)/C(C#N)=N\Nc2ccccc2[N+](=O)[O-])n1,29.3,1.8,-15.7,0.4,-5.5,23.7,x,x
CCOc1cc(CNC2CCCC2)cc(Cl)c1OCc1ccccc1,19.0,58.4*,-0.4,26.1*,0.5,6.4,39.8*,30.0*
CCc1cccc(CC)c1NC(=O)Cn1c(-c2ccc(F)cc2)noc1=O,3.5,4.4,-30.3,27.5*,-17.6,31.8,16.1,18.2
O=C(CCC1CCCCC1)Nc1c2c(nn1-c1ccc(F)cc1)CS(=O)(=O)C2,-3.0,9.7,1.2,32.2*,-11.9,9.1,42.7*,28.9*
O=C(N[C@H]1CC[C@H](CCNC(=O)C2CC2)O[C@@H]1CO)c1ccccn1,-19.4,2.2,x,x,x,x,x,x
CC(=O)NC(c1ccccc1)c1nc(-c2ccc(F)c(Cl)c2)cs1 (configuration not stated),-5.6,0.5,x,x,x,x,x,x
NS(=O)(=O)c1ccc(CCNCc2cc(Br)ccc2OCc2ccccc2F)cc1,36.2,8.0,48.6*,38.4*,59.6*,20.0,53.4*,75.6*
O=C1c2ccccc2S(=O)(=O)c2cc(C(=O)N3CCN(c4c(Cl)cncc4Cl)CC3)ccc21,34.8,7.6,-8.4,x,-15.1,5.8,x,x
CCN(CC)CCCN(C(=O)c1ccco1)c1nc(-c2ccc(Cl)cc2)cs1,1.3,8.5,-9.3,24.3*,-1.7,9.6,30.9*,37.6*
COc1ccc2c(c1)[C@@H](NC(=O)c1ccncc1)[C@H](C)[C@H]2c1ccccc1,-31.0,-1.5,x,x,x,x,x,x
